Activity, IC50 and selectivity ratio data for three compounds are collected here from ChEMBL document CHEMBL4402517, “Rational modification of Mannich base-type derivatives as novel antichagasic compounds: Synthesis, in vitro and in vivo evaluation” (Bioorg Med Chem, 2019).

Data set [1] relates to Trypanosoma cruzi. In words: Antitrypanosomal activity against Trypanosoma cruzi MHOM/Pe/2011/Arequipa;DTU 5 bloodstream trypomastigote infected in BALB/c mouse assessed as parasite-free oesophagus in acute phase at 20 mg/kg/day, po administered for 5 consecutive days starting from day 8 post infection followed by cyclophosphamide induced immunosuppression on day 80 post infection measured after day 100 post infection by PCR method relative to control. The format is functional. A digest of the protocol: (§1)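 Female BALB/c mice (10–12 weeks, three per group) were infected i.p. with 5 × 10^5 Arequipa bloodstream trypomastigotes. Dosing was oral, 20 mg/kg/day for 5 days, as a suspension in 5% DMSO/0.5% HPMC. Cyclophosphamide 200 mg/kg i.p. was given at day 80 pi. At necropsy (day 100) tissues were tested by PCR on the splice leader region (primers TC/TC1, 300 bp). Scored as x/3 mice positive.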

Data set [2] has as its system Trypanosoma cruzi. In words: Antitrypanosomal activity against Trypanosoma cruzi TINF/CH/1956/Tulahuen;DTU 6 amastigote forms measured after 72 hrs by Giemsa staining based assay. The format is functional, organism-based. Particulars: TINF/CH/1956/Tulahuen;DTU 6, 72 h. In short, it runs like this:
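Vero cells (1 × 10^4/well, on coverslips) left to adhere 24 h at 37 °C, 5% CO2, then infected with trypomastigotes at MOI 10:1 for 24 h. Free parasites were removed by three PBS washes. Compounds at 3.1, 6.25, 12.5, 25 and 50 µM were incubated 72 h, and amastigotes were counted after Giemsa staining. Triplicates, two separate experiments; IC50 by nonlinear regression.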

The subject of data set [3] is Trypanosoma cruzi. The data set can be described thus: Antitrypanosomal activity against Trypanosoma cruzi MHOM/Pe/2011/Arequipa;DTU 5 epimastigote assessed as inhibition of DNA and RNA levels at IC50 measured after 72 hrs by acridine orange staining based flow cytometry relative to control. More on the design: scale not given: the % may be the effect or the level left. Format: functional. In short, it runs like this: (§2)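 They were stained with rhodamine 123 or acridine orange and analysed by flow cytometry. Index of variation = (TM−CM)/CM, from median fluorescence of treated (TM) and untreated (CM) parasites.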

Data set [4] can be described thus: Toxicity in BALB/c mouse infected with Trypanosoma cruzi MHOM/Pe/2011/Arequipa;DTU 5 bloodstream trypomastigote assessed as decrease in serum creatine kinase muscle to brain ratio level in acute phase at 20 mg/kg/day, po administered for 5 consecutive days starting from day 8 post infection and measured at day 14 post infection by biochemical analysis relative to control. The settings on record: in vivo. More on the design: scale not given: the % may be the effect or the level left. Format: organism-based. In short, it runs like this:
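Female BALB/c mice (10–12 weeks, 14–20 g; groups of three) were infected i.p. with 5 × 10^5 Arequipa bloodstream trypomastigotes. Dosing was oral at 20 mg/kg/day for 5 days, from day 8 pi (acute) or day 70 pi (chronic), as a 2 mg/ml suspension in 5% DMSO/0.5% HPMC; controls received vehicle. Cyclophosphamide 200 mg/kg i.p. was given at day 80 pi. Serum was collected 2 days post-treatment and at necropsy by cardiac puncture and compared with infected untreated controls.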

The test system of data set [5] is Trypanosoma cruzi. In words: Antitrypanosomal activity against Trypanosoma cruzi MHOM/Pe/2011/Arequipa;DTU 5 bloodstream trypomastigote infected in BALB/c mouse assessed as parasite-free adipose tissue in chronic phase at 20 mg/kg/day, po administered for 5 consecutive days starting from day 70 post infection followed by cyclophosphamide induced immunosuppression on day 80 post infection measured after day 100 post infection by PCR method relative to control. The format is functional. A digest of the protocol: as §1

Data set [6] can be described thus: Selectivity index, ratio of IC50 for African green monkey Vero cells to IC50 for Trypanosoma cruzi IRHOD/CO/2008/SN3;DTU 1. The format is toxicity. Particulars: read-out: Selectivity Index. A digest of the protocol:
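SI = Vero IC50 / epimastigote IC50. Vero cells were grown in RPMI-1640 with 10% FBS, seeded at 0.8 × 10^4 cells/well, exposed to 10.0–200.0 µM for 72 h, then given MTT for 4 h. Epimastigotes were grown in MTL with 10% FBS at 28 °C, 5 × 10^5/mL, exposed to 6.3–50 µM for 48 h, then resazurin for 24 h (570/600 nm). IC50s came from nonlinear regression.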

For data set [7], the system named is Trypanosoma cruzi. In words: Antitrypanosomal activity against Trypanosoma cruzi MHOM/Pe/2011/Arequipa;DTU 5 bloodstream trypomastigotes infected in BALB/c mouse assessed as reduction in serum Ig-G level in acute phase at 20 mg/kg/day, po administered for 5 consecutive days starting from day 8 post infection and measured at day 79 post infection by ELISA. Format: functional, organism-based. A digest of the protocol:
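Sera came from infected BALB/c mice (three per group) dosed orally at 20 mg/kg/day for 5 days. Sampling points: 2 days after treatment, the day before immunosuppression (acute only) and necropsy day. Anti-T. cruzi IgG was measured by indirect ELISA using parasite Fe-SOD as antigen, read as OD at 492 nm.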

In data set [8] the test system is Trypanosoma cruzi. In words: Antitrypanosomal activity against Trypanosoma cruzi MHOM/Pe/2011/Arequipa;DTU 5 epimastigote assessed as change in RNA level at IC50 measured after 72 hrs by acridine orange staining based flow cytometry relative to control. The format is functional. A digest of the protocol:
as §2
On the technique in general: A flow cytometer gives signals particle by particle.

A short description of data set [9]: Selectivity index, ratio of IC50 for African green monkey Vero cells to IC50 for Trypanosoma cruzi MHOM/Pe/2011/Arequipa; DTU 5 amastigote forms. Format: toxicity. The settings on record: read-out: Selectivity Index. In short, it runs like this:
(§3)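 Vero cells (1 × 10^4/well) were infected with trypomastigotes at MOI 10:1 for 24 h and washed with PBS. They were then exposed to 3.1–50 µM for 72 h at 37 °C in 5% CO2, and amastigotes were counted after Giemsa staining. Triplicates in two determinations; nonlinear regression.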

Data set [10] can be described thus: Selectivity index, ratio of IC50 for African green monkey Vero cells to IC50 for Trypanosoma cruzi IRHOD/CO/2008/SN3;DTU 1 amastigote forms. The format is toxicity. The settings on record: read-out: Selectivity Index. A digest of the protocol: as §3
Data set [11] has as its system Trypanosoma cruzi. The data set can be described thus: Antitrypanosomal activity against Trypanosoma cruzi MHOM/Pe/2011/Arequipa;DTU 5 bloodstream trypomastigote infected in BALB/c mouse assessed as parasite-free spleen in acute phase at 20 mg/kg/day, po administered for 5 consecutive days starting from day 8 post infection followed by cyclophosphamide induced immunosuppression on day 80 post infection measured after day 100 post infection by PCR method relative to control. Format: functional. In short, it runs like this: as §1

Data set [12] deals with Trypanosoma cruzi. The data set can be described thus: Antitrypanosomal activity against Trypanosoma cruzi MHOM/Pe/2011/Arequipa;DTU 5 epimastigote assessed as effect on L-alanine excretion at IC50 after 72 hrs by H NMR method relative to control. Format: functional, organism-based. In short, it runs like this: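 Cells were spun at 800 × g for 10 min and culture supernatants analysed by 1H NMR. Catabolite peaks were expressed as % variation versus untreated parasites.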

Data set [13] has as its system Trypanosoma cruzi. The data set can be described thus: Antitrypanosomal activity against Trypanosoma cruzi MHOM/Pe/2011/Arequipa;DTU 5 bloodstream trypomastigote infected in BALB/c mouse assessed as parasitemia reactivation in chronic phase at 20 mg/kg/day, po administered for 5 consecutive days starting from day 70 post infection followed by cyclophosphamide induced immunosuppression on day 80 post infection by Neubauer chamber relative to control. Format: functional. A digest of the protocol:
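Female BALB/c mice (three per group) were infected i.p. with 5 × 10^5 Arequipa bloodstream trypomastigotes and treated orally at 20 mg/kg/day for 5 days (vehicle 5% DMSO/0.5% HPMC). Once parasitemia was undetectable (day 80 pi), cyclophosphamide 200 mg/kg was given i.p. Bloodstream parasites were then counted to give % reactivation versus untreated controls.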

Data set [14] in a line: Selectivity index, ratio of IC50 for African green monkey Vero cells to IC50 for Trypanosoma cruzi TINF/CH/1956/Tulahuen;DTU 6 amastigote forms. Format: toxicity. The settings on record: read-out: Selectivity Index. A digest of the protocol: as §3

Calls of active or inactive are those of the source. No cut-off for these calls is given here.

Broadly, the IC50 is the point on the concentration scale where inhibition reaches its midpoint. Regarding `O=C(CCN1CCN(c2ccc(C(F)(F)F)cc2)CC1)c1ccc(O)cc1`, the Activity in data set [1] was 13%; in data set [3], -4.2%; in [4], “<= 30%”; in data set [5] it was 50%; in data set [8] it was -4.2%; in data set [11], 13%. For the same compound, the Activity in [13] is on record as 30%. In data set [2], this compound came in with a half-maximal inhibitory concentration (IC50) of 3.9 µM. Further, the selectivity ratio came out at 8.5 in data set [6], 17.4 in data set [9], 16.2 in [10] and 27.4 in [14]. Besides, the outcome in data set [7] and in [12] was Active.
`O=C(CCN1CCN(c2ccc(Cl)cc2)CC1)c1ccc(O)cc1`: the Activity in [1] was 50%; in data set [3], -5.1%; in data set [4] it was “<= 30%”; in data set [5], 63%; in [8], -5.1%; in data set [11], 50%. In addition, in [13], the Activity came to 20%. This compound showed a 50% inhibitory concentration (IC50) in data set [2] of 3 µM. Besides, the selectivity ratio was determined as 8.6 in [6], 20.4 in data set [9], 23.2 in data set [10] and 34.5 in data set [14]. The outcome in data set [7] and in data set [12] was Active.
For the compound `O=C(Cn1ccnc1[N+](=O)[O-])NCc1ccccc1` [BENZNIDAZOLE], the Activity in data set [1] is given as 25%; in data set [3], -4.7%; in data set [4], “<= 30%”; in [5] it was 38%; in [8], -4.7%; in data set [11], 25%. Further, the Activity in data set [13] is recorded as 40%. In [2], this compound displayed an IC50 of 3.9 µM. Besides, the selectivity ratio is > 13.1 in data set [6], > 67.2 in data set [9], > 45.6 in data set [10] and > 51.7 in data set [14]. Further, the outcome in [7] and in data set [12] was Active.
